Test results reported in ChEMBL document CHEMBL1629527, “In vitro antifungal activities of bis(alkylpyridinium)alkane compounds against pathogenic yeasts and molds” (Antimicrob Agents Chemother, 2010).

Key:
Cryptococcus neoformans [1] = test: Antifungal activity against Cryptococcus neoformans 05-202523 after 24 to 72 hrs by broth microdilution method; type: functional
Procedure, shortened: (§1)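 Broth microdilution MIC per CLSI M27-A3 (yeasts) or M38-A2 (molds). RPMI 1640 with L-glutamine, without bicarbonate, buffered to pH 7.0 with 0.165 M MOPS. Final test range for the compounds was 0.175–87.5 μM. Incubation at 35°C with visual reading at 24–72 h. MIC was the lowest concentration giving 100% inhibition versus the growth control (azoles 50% or 100%, by organism). Each isolate was run in duplicate in two independent experiments.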

Lichtheimia corymbifera = test: Antifungal activity against Absidia corymbifera 04-200170 after 24 to 72 hrs by broth microdilution method; type: functional; procedure, shortened: as §1
Candida parapsilosis [2] = test: Antifungal activity against Candida parapsilosis 04-202398 after 24 to 72 hrs by broth microdilution method; type: functional; conditions: Lodderomyces parapsilosis; procedure, shortened: as §1
Aspergillus flavus [3] = test: Antifungal activity against Aspergillus flavus 05-203758 after 24 to 72 hrs by broth microdilution method; type: functional; procedure, shortened: as §1
Pichia kudriavzevii [4] = test: Antifungal activity against Candida krusei ATCC 6258 after 24 to 72 hrs by broth microdilution method; type: functional; procedure, shortened: as §1
Candida albicans [5] = test: Antifungal activity against Candida albicans ATCC 10231 after 24 to 72 hrs by broth microdilution method; type: functional; procedure, shortened: as §1
Aspergillus flavus [6] = test: Antifungal activity against Aspergillus flavus ATCC 204304 after 24 to 72 hrs by broth microdilution method; type: functional; procedure, shortened: as §1
Nakaseomyces glabratus [7] = test: Antifungal activity against Candida glabrata 04-202345 after 48 to 72 hrs; type: functional
Procedure, shortened: (§2)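 MFC: after the MIC read, 30-μl aliquots from each well without visible growth were plated onto Sabouraud dextrose agar and incubated at 35°C. Reading was at 48–72 h for yeasts and up to 7 days for molds. MFC was the lowest concentration with no colonies.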

Fusarium solani = test: Antifungal activity against Fusarium solani 04-203102 after 24 to 72 hrs by broth microdilution method; type: functional
Procedure, shortened: (§3)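 Mold isolates subcultured on potato dextrose agar, then tested by CLSI M38-A2 broth microdilution in RPMI 1640 (L-glutamine, no bicarbonate) buffered to pH 7.0 with 0.165 M MOPS. Compounds were dissolved in water and tested at a final 0.175–87.5 μM. Plates were incubated at 35°C. MIC was read visually as the lowest concentration giving 100% inhibition versus the growth control. Each isolate was run in duplicate in two independent experiments.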

Nakaseomyces glabratus [8] = test: Antifungal activity against Candida glabrata 04-202345 after 24 to 72 hrs by broth microdilution method; type: functional; procedure, shortened: as §1
Pichia kudriavzevii [9] = test: Antifungal activity against Candida krusei 04-202328 after 24 to 72 hrs by broth microdilution method; type: functional; procedure, shortened: as §1
Aspergillus fumigatus [10] = test: Antifungal activity against Aspergillus fumigatus 05-203114 after 24 to 72 hrs by broth microdilution method; type: functional; procedure, shortened: as §1
Candida parapsilosis [11] = test: Antifungal activity against Candida parapsilosis ATCC 22019 after 48 to 72 hrs; type: functional; conditions: Lodderomyces parapsilosis; procedure, shortened: as §2
Lomentospora prolificans [12] = test: Antifungal activity against Scedosporium prolificans 05-203060 after 48 to 72 hrs; type: functional
Procedure, shortened: (§4)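 CLSI M38-A2 broth microdilution for molds in RPMI 1640 with L-glutamine and no bicarbonate, buffered with 0.165 M MOPS to pH 7.0. Compounds were dissolved in water and tested at 0.175–87.5 μM final, 35°C, up to 7 days. MIC was read visually as 100% inhibition versus growth control. For MFC, clear wells were plated on SDA and the lowest concentration with no colonies taken. Each isolate was run in duplicate, two independent experiments.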

Scedosporium apiospermum [13] = test: Antifungal activity against Scedosporium apiospermum 05-203100 after 24 to 72 hrs by broth microdilution method; type: functional; procedure, shortened: as §3
Rhizopus arrhizus [14] = test: Antifungal activity against Rhizopus oryzae 05-203111 after 48 to 72 hrs; type: functional
Procedure, shortened: (§5)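 After the broth microdilution MIC read, suspension from every well without visible growth was plated onto Sabouraud dextrose agar and incubated at 35°C, up to 7 days for molds. MFC was taken as the lowest drug concentration with no colonies.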

[15] = Antifungal activity against Exophiala jeanselmei 03-200268 after 48 to 72 hrs; type: functional; procedure, shortened: as §4
[16] = Antifungal activity against Exophiala jeanselmei 03-200268 after 24 to 72 hrs by broth microdilution method; type: functional; procedure, shortened: as §1
[17] = tested on: Cunninghamella bertholletiae; test: Antifungal activity against Cunninghamella bertholletiae 99-12187 after 24 to 72 hrs by broth microdilution method; type: functional; procedure, shortened: as §1
Scedosporium apiospermum [18] = test: Antifungal activity against Scedosporium apiospermum 05-203100 after 48 to 72 hrs; type: functional; conditions: in the assay text read “for up to 7 days” for “after 48 to 72 hrs”; procedure, shortened: as §5
Cryptococcus neoformans [19] = test: Antifungal activity against Cryptococcus neoformans ATCC 90112 after 24 to 72 hrs by broth microdilution method; type: functional; procedure, shortened: as §1
Candida parapsilosis [20] = test: Antifungal activity against Candida parapsilosis ATCC 22019 after 24 to 72 hrs by broth microdilution method; type: functional; conditions: Lodderomyces parapsilosis; procedure, shortened: as §1
[21] = tested on: Cryptococcus gattii species complex; test: Antifungal activity against Cryptococcus gattii 05-200122 after 24 to 72 hrs by broth microdilution method; type: functional, Cryptococcus bacillisporus; procedure, shortened: as §1
[22] = Antifungal activity against Paecilomyces lilacinus 05-200601 after 24 to 72 hrs by broth microdilution method; type: functional; conditions: Purpureocillium lilacinum; procedure, shortened: as §3
Cryptococcus neoformans [23] = test: Antifungal activity against Cryptococcus neoformans 05-202523 after 48 to 72 hrs; type: functional; procedure, shortened: as §2
Aspergillus fumigatus [24] = test: Antifungal activity against Aspergillus fumigatus ATCC 204305 after 24 to 72 hrs by broth microdilution method; type: functional; procedure, shortened: as §1
Exophiala spinifera = test: Antifungal activity against Exophiala spinifera 03-200803 after 24 to 72 hrs by broth microdilution method; type: functional; procedure, shortened: as §3
Lomentospora prolificans [25] = test: Antifungal activity against Scedosporium prolificans 05-203060 after 24 to 72 hrs by broth microdilution method; type: functional; procedure, shortened: as §3
Rhizopus arrhizus [26] = test: Antifungal activity against Rhizopus oryzae 05-203111 after 24 to 72 hrs by broth microdilution method; type: functional; procedure, shortened: as §3
Candida tropicalis = test: Antifungal activity against Candida tropicalis 04-202361 after 24 to 72 hrs by broth microdilution method; type: functional; procedure, shortened: as §1
Aspergillus terreus = test: Antifungal activity against Aspergillus terreus 05-202844 after 24 to 72 hrs by broth microdilution method; type: functional; procedure, shortened: as §1
Candida albicans [27] = test: Antifungal activity against Candida albicans ATCC 90028 after 24 to 72 hrs by broth microdilution method; type: functional; procedure, shortened: as §1

MIC (Cryptococcus neoformans [1]): 25.3 µg/mL
MIC (Lichtheimia corymbifera): > 50.7 µg/mL
MIC (Candida parapsilosis [2]): 50.7 µg/mL
MIC (Aspergillus flavus [3]): > 50.7 µg/mL
MIC (Pichia kudriavzevii [4]): 25.3 µg/mL
MIC (Candida albicans [5]): 3.2 µg/mL
MIC (Aspergillus flavus [6]): > 50.7 µg/mL
MIC (Fusarium solani): > 50.7 µg/mL
MIC (Nakaseomyces glabratus [8]): 0.79 µg/mL
MIC (Pichia kudriavzevii [9]): 25.3 µg/mL
MIC (Aspergillus fumigatus [10]): > 50.7 µg/mL
MIC (Scedosporium apiospermum [13]): 6.3 µg/mL
MIC [16]: 1.58 µg/mL
MIC [17]: > 50.7 µg/mL
MIC (Cryptococcus neoformans [19]): 1.58 µg/mL
MIC (Candida parapsilosis [20]): 1.58 µg/mL
MIC [21]: 1.58 µg/mL
MIC [22]: > 50.7 µg/mL
MIC (Aspergillus fumigatus [24]): > 50.7 µg/mL
MIC (Exophiala spinifera): 0.79 µg/mL
MIC (Lomentospora prolificans [25]): 1.58 µg/mL
MIC (Rhizopus arrhizus [26]): 6.3 µg/mL
MIC (Candida tropicalis): 1.58 µg/mL
MIC (Aspergillus terreus): 50.7 µg/mL
MIC (Candida albicans [27]): 3.2 µg/mL
Compound: CC(C)(C)CCc1cc[n+](CCCCCCCCCCCC[n+]2ccc(CCC(C)(C)C)cc2)cc1.[Cl-].[Cl-]
MFC (Nakaseomyces glabratus [7]): 1.58 µg/mL
MFC (Candida parapsilosis [11]): 3.2 µg/mL
MFC (Lomentospora prolificans [12]): 12.7 µg/mL
MFC (Rhizopus arrhizus [14]): 25.3 µg/mL
MFC [15]: 3.2 µg/mL
MFC (Scedosporium apiospermum [18]): 12.7 µg/mL
MFC (Cryptococcus neoformans [23]): 50.7 µg/mL
